Screening results deposited in PubChem BioAssay by several laboratories.
In the library only some 4.8% were active in any assay of this set; here they are far more common.
SF1 activator = activators of human nuclear receptor SF-1 | CHO-K1 Gal4-SF-1 LBD luciferase reporter; % increase over DMSO SF-1-specific signal | 1.9% of 65,000 active | AID 522 | activation, % at 10 µM | Q13285;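 active means activation above the mean activation of all tested compounds plus 3 SD, cut at about 50% in these data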
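material = CHO-K1 cells with Gal4–hSF-1 LBD chimera plus Gal4-driven luciferase | compound = 10 µM single point, 1% DMSO | incubation = 20 h compound exposure at 37 °C after 1 h cell settling | measured by = SteadyLite luciferase luminescence | evaluation = percent activation relative to DMSO median and mock-transfected background | control set = DMSO negative control and −SF1 background wells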
RORa activator = activators of human nuclear receptor RORA. P35398. CHO-K1 Gal4-RORA LBD luciferase reporter, luminescence; percent increase over mock-subtracted basal signal. activation, % at 10 µM. 1.5% of 65,000 active. AID 560;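 active means activation above the mean of all tested compounds plus 3 SD, cut at about 49% in these data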
ERa coact inh = ER-alpha (human) coactivator binding inhibition; 1.7% of 86,000 active; AID 629; inhibition, % at 25.6 µM; TR-FRET ER-alpha LBD / SRC-1 peptide, estradiol-bound; P03372; in the data active means inhibition above about 50%
Target sequence (P03372 whole entry, looked up, the tested form may be a part): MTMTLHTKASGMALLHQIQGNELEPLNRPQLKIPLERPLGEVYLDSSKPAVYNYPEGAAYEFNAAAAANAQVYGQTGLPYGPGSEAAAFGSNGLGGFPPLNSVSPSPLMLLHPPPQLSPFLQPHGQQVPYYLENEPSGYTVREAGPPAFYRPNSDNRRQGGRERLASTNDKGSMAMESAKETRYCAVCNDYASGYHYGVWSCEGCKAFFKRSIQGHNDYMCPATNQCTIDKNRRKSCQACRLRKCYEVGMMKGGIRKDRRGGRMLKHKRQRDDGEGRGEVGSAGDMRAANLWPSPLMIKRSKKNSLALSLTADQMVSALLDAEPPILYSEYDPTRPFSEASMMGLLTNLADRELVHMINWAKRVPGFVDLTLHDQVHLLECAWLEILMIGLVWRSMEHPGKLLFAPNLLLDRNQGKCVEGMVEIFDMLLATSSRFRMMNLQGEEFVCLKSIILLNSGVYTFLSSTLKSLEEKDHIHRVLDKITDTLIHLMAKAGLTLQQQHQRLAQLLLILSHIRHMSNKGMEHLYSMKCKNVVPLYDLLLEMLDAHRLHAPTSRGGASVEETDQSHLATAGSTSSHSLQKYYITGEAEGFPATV
ERa coact pot = enhances coactivator binding to human estrogen receptor alpha. TR-FRET ERalpha-LBD/SRC-Cy5 coactivator binding, 2 h; 100 = basal binding, no effect. coactivator binding (% of control), % at 25.6 µM. P03372. 1.3% of 86,000 active; in the data active means activity above about 200%;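 further: binding measured in presence of low estradiol as agonist stimulus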
ERb SRC1 inh = blocks coactivator binding to human estrogen receptor beta; Q92731; TR-FRET ER-beta LBD / SRC1-Cy5 peptide binding; receptor agonist-loaded with 1 µM estradiol; inhibition, % at 25.6 µM; 1.3% of 86,000 active; AID 633;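 active means compounds whose percent inhibition of the receptor-coactivator binding signal exceeds about 50% in the single-dose screen, limit read from the data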
Pyk2 oligo antag = blocks oligomerization of human Pyk2 in cells; AID 1347419; Q14289; Q293 cells, Pyk2 FERM NanoBiT luminescence; stronger effect = lower value; 0.83% of 99,000 active; z-score (the deposit names both 25 µM and 10 µM);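 active means Z-score of -3 or lower, scaled per plate to the spread of control and sample wells; inactive means z-score above -3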;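 further: negative z-score means lost luminescence so less FERM oligomerization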
Numbers stand for hits; 0 = inactive; - = no result shown; [ ] = remark or other dose.

SMILES	SF1 activator	RORa activator	ERa coact inh	ERa coact pot	ERb SRC1 inh	Pyk2 oligo antag
COc1ccc(-c2nc(-c3ccc(Br)cc3)no2)c(OC)c1	0	0	0	206[fluorescence artefact?]	0	0
COC(=O)c1ccc2c(c1)NC(=O)C1CCCN21 (configuration not stated)	0	0	81[fluorescence artefact?]	0	0	-
CCOc1ccc2nc(SCC(=O)N(C)C)[nH]c2c1	-	-	0	0	0	0
CCC(C)N(C(=O)Cn1nnc2ccccc21)C(C(=O)Nc1ccc(F)cc1)c1cccc(OC)c1 (configuration not stated)	-	-	-	-	-	0
Cc1ccc(N2CCN(c3cc(C)nc4c5c(C)cc(C)nc5nn34)CC2)cc1	0	0	0	0	0	-
CCOc1ccccc1NC(=O)N1CCC(NC(=O)c2cccc(C)c2)CC1	0	0	63[fluorescence artefact?]	0	65[fluorescence artefact?]	0
Cc1ccc(C(=O)NNC(=O)CSc2nnc(-c3ccncc3)n2C)cc1	-	-	-	-	-	0
CCc1nnc(NC(=O)CSc2nnc(-c3ccccc3O)n2-c2ccc(C)cc2C)s1	0	0	0	0	0	-3.8
CCOc1cc(CNCc2ccncc2)cc(Br)c1OCc1ccccc1F	-	-	-	-	-	0
Cc1cccc(NC(=O)CSc2nnc(-c3ccco3)c(-c3ccco3)n2)c1C	-	-	74[fluorescence artefact?]	0	77[fluorescence artefact?]	0
Cc1cc(N2CCCCC2)n2ncc(-c3ccccc3)c2n1	0	0	0	0	0	0
O=C(Nc1cccc(F)c1)c1c(F)c(F)c(F)c(F)c1F	0	0	0	0	0	0
CCN(CC)c1ccc(/C=c2\sc3nnc(-c4ccccc4Cl)n3c2=O)cc1	-	-	0	0	0	0
CCn1cnc2cc(NCc3ccc(C)cc3)ccc21	50	0	0	0	0	0
COc1ccc2sc(N3C(=O)C4CC=C(C)CC4C3=O)nc2c1 (configuration not stated)	0	0	0	0	0	0
CCOc1ccc2nc(NCCNC(=O)Nc3cccc(C)c3)c(C#N)cc2c1	0	0	51[fluorescence artefact?]	0	0	0
CC1CCC(NC(=O)Cn2ncc3ccccc32)CC1 (configuration not stated)	52	0	0	0	0	-
COc1ccccc1-c1nc(-c2ccc(Br)cc2)no1	0	0	0	0	0	0
COc1ccccc1-c1nc(-c2ccncc2)no1	0	58	0	0	0	0
Cc1ccccc1NC(=O)Cn1cnc2c1c(=O)n(C)c(=O)n2C	-	-	0	0	62	0
Cc1nn(-c2ccccc2)c(C)c1/C=N/NC(=O)c1cc(-c2ccccc2)n[nH]1	-	-	-	-	-	-3
CCOC(=O)C1CSC(CC(=O)Nc2ccc(Cl)cc2)C(=O)N1 (configuration not stated)	0	0	0	0	0	0
Cc1nc2ccccc2c(=O)n1/N=C/c1ccccn1	50	0	0	0	0	0
S=c1[nH]nc(-c2cccnc2)o1	0	0	0	0	0	0
Cc1cc(C)n(-c2nc(Nc3ccccc3C)nc(-n3nc(C)cc3C)n2)n1	-	-	0	0	0	-
SMILES	SF1 activator	RORa activator	ERa coact inh	ERa coact pot	ERb SRC1 inh	Pyk2 oligo antag
O=C(NCc1ccccn1)C1C2C=CC(C2)C1C(=O)Nc1ccc(F)cc1 (configuration not stated)	-	-	0	0	0	0
Cn1c(-c2ccccc2)cnc1SCc1nc2ccccc2c(=O)[nH]1	68.9	0	0	0	0	0
Cc1cc(NC(=O)CSc2nnc(-c3ccoc3C)o2)no1	0	0	0	0	0	0
CCOC(=O)Cn1c2ccc(OC)cc2c2nc3ccccc3nc21	0	0	0	279	0	0
Cc1cccc(NC(=O)CSc2ncnc3c2oc2ccccc23)c1	0	0	50[fluorescence artefact?]	395[fluorescence artefact?]	58[fluorescence artefact?]	-
O=C(Nc1ccc(-c2noc(CCc3ccccc3)n2)cc1)c1cccnc1	0	0	0	0	0	-3.3
OCCn1c(Cl)nc2ccccc21	-	-	0	0	0	0
CC1(C)CC(=O)C=C(NCCN2CCN(C(=O)Nc3ccccc3)CC2)C1	0	0	0	0	0	0
Cc1cc(C)n(-c2ccc(C(=O)OCC(=O)c3ccc(Br)s3)cc2)n1	0	0	0	207	0	0
Cc1ccc(-n2nnnc2-c2cnoc2-c2cccc(F)c2)cc1	-	-	0	0	0	0
COCC(C)NC(=O)c1cc(-c2cccc(OC)c2)on1 (configuration not stated)	71	0	0	0	0	0
CCOC(=O)CCn1cc(F)c(=O)n(Cc2ccccc2)c1=O	0	0	0	238[fluorescence artefact?]	0	0
CC(NC(=O)c1ccccc1)C(c1cccs1)N1CCOCC1 (configuration not stated)	-	-	0	0	0	-
CCCCCCOC(=O)Cc1c(C)nc(-c2ccccc2)[nH]c1=O	-	-	0	0	0	0
COc1ccc(-c2ccc(SCC(=O)N3c4ccccc4CC3C)nn2)cc1OC (configuration not stated)	-	-	-	-	-	-3.2
CCC(C)[C@H](NC(=O)NC(C)C)C(=O)O (some centres not stated)	-	-	-	-	-	0
COC(=O)c1sc(NC(=O)c2ccco2)nc1C	50	0	0	0	0	0
O=C(Nc1ccc(Cl)c(Cl)c1)Oc1ccc(NC(=O)c2ccco2)cc1	-	-	-	-	-	0
Cc1cccc(N(CC(=O)N/N=C/c2cc([N+](=O)[O-])ccc2Cl)S(C)(=O)=O)c1C	-	-	-	-	-	0
N#CC1=C(N)n2c(s/c(=C\c3ccco3)c2=O)=C(C#N)C1c1ccco1 (configuration not stated)	0	0	75[fluorescence artefact?]	0	67[fluorescence artefact?]	0
O=C(NCc1cccs1)c1cc(-c2cccs2)on1	53	83	0	0	0	0
Cc1c(C)c2cc(Cl)c(O)c(CN3CCN(C)CC3)c2oc1=O	0	0	0	0	0	0
COC(=O)C1=CNC=C(C(=O)OC)C1c1ccc(Cl)cc1	0	0	0	0	0	-3.8
Cc1nc(NC(=O)c2ccco2)sc1C(=O)Nc1ccc(Br)cc1	0	0	0	0	0	0
Cc1nn(-c2cc(N3CCCCC3)ccc2N)c(=O)c2ccccc12	0	0	-	-	-	0
SMILES	SF1 activator	RORa activator	ERa coact inh	ERa coact pot	ERb SRC1 inh	Pyk2 oligo antag
N#C/C(=C(/O)COC(=O)CCCNC(=O)c1ccc(Cl)cc1)c1nc2ccccc2[nH]1	0	0	52[fluorescence artefact?]	0	0	0
N#Cc1c(-c2ccccc2)cc(-c2ccco2)c(C#N)c1N	-	-	80	0	57	-
CCOC(=O)c1ccccc1NC(=O)COc1cc(=O)n(CC)c2ccccc12	-	-	0	278[fluorescence artefact?]	0	-4.2
COc1cccc(C2C(C(C)=O)=C(O)C(=O)N2Cc2ccco2)c1 (configuration not stated)	-	-	58[fluorescence artefact?]	0	0	0
CCn1c(SCC(=O)Nc2ccc3c(c2)c2ccccc2n3CC)nnc1-c1ccco1	0	0	63	0	0	0
COCCNC(=O)c1cc(-c2cccc(OC)c2)on1	0	0	-	-	-	0
